10 molecules from ChEMBL document CHEMBL1150647, “New diarylheptanoids from the stems of Carpinus cordata” (J Nat Prod, 2002) can be followed below.

Structures are written as SMILES. Converted amounts (≈) assume the structure as drawn.

The experiment deals with Radical scavenging activity. Nature of the experiment: Antioxidant activity assessed as DPPH free radical scavenging activity after 30 mins. Format: functional. A digest of the protocol:
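Test samples in EtOH mixed with 100 µM ethanolic DPPH and incubated at 37 °C for 30 min. Absorbance was read at 515 nm. Percent inhibition was calculated against an ethanol-treated control. IC50 is the sample concentration that scavenges 50% of DPPH radicals.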
For orientation: The DPPH test is a chemical assay of radical scavenging.

For `COC(=O)c1cc(O)c(O[C@@H]2O[C@H](CO)[C@@H](O)[C@H](O)[C@H]2O)c(O)c1`, the half-inhibitory concentration (IC50) is more than 100 µg/mL.
On to `COC(=O)c1cc(O)c(O)c(O[C@@H]2O[C@H](COC(=O)c3cc(O)c(O)c(O)c3)[C@@H](O)[C@H](O)[C@H]2O)c1`, for which the IC50 amounted to 4.9 µg/mL (≈ 9.83 µM).
Regarding `COC(=O)c1cc(O)c(O)c(O[C@@H]2O[C@H](CO)[C@@H](O)[C@H](O)[C@H]2O)c1`, the half-maximal inhibitory concentration (IC50) came to 4.6 µg/mL (≈ 13.3 µM).
For the molecule `O=C1CCc2ccc(O)c(c2)-c2cc(ccc2O)C[C@H](O)[C@H](O)[C@H]1O` [CARPINONTRIOL B], the IC50 worked out at 80.2 µg/mL (≈ 233 µM).
The same measure for `O=C1C[C@@H](O)[C@@H](O)Cc2ccc(O)c(c2)-c2cc(ccc2O)C[C@H]1O` [CARPINONTRIOLS A]: more than 100 µg/mL; for `O=C1CC[C@H](O)Cc2ccc(O)c(c2)-c2cc(ccc2O)C[C@H]1O` [CASUARINONDIOL]: more than 100 µg/mL.
The same measure for `Oc1cc(O)c2c(c1)O[C@H](c1ccc(O)c(O)c1)[C@@H](O)C2` [CIANIDANOL]: 2.7 µg/mL (≈ 9.3 µM); for `O=C(O[C@@H]1Cc2c(O)cc(O)cc2O[C@@H]1c1cc(O)c(O)c(O)c1)c1cc(O)c(O)c(O)c1` [EPIGALOCATECHIN GALLATE]: 2.7 µg/mL (≈ 5.89 µM).
On to `COC(=O)c1cc(O)c(O)c(O)c1` [GALLIC ACID METHYL ESTER], for which the IC50 was found to be 4.9 µg/mL (≈ 26.6 µM).
Regarding `Oc1ccc(/C=C/c2cc(O)cc(O)c2)cc1` [RESVERATROL], the IC50 is 16.2 µg/mL (≈ 71 µM).

The term IC50 denotes the concentration that inhibits the measured activity by half.
